Test [1] has as its system K562. In words: Cell cycle arrest in human K562 cells assessed as accumulation at sub G1 phase at 10 uM after 24 hrs by propidium iodide staining-based flow cytometric analysis (reference value: 15%). The format is functional.
Test [2] relates to K562. In words: Cell cycle arrest in human K562 cells assessed as accumulation at S phase at 10 uM after 24 hrs by propidium iodide staining-based flow cytometric analysis (reference value: 50.3%). Format: functional.
For test [3], the target named is Serine/threonine-protein kinase NIM1 (Homo sapiens) (UniProt Q8IY84). In words: Inhibition of NIM1 (unknown origin).
Test [4] deals with T1, Aurora kinase A (Homo sapiens) (UniProt O14965).
T1 sequence (whole entry): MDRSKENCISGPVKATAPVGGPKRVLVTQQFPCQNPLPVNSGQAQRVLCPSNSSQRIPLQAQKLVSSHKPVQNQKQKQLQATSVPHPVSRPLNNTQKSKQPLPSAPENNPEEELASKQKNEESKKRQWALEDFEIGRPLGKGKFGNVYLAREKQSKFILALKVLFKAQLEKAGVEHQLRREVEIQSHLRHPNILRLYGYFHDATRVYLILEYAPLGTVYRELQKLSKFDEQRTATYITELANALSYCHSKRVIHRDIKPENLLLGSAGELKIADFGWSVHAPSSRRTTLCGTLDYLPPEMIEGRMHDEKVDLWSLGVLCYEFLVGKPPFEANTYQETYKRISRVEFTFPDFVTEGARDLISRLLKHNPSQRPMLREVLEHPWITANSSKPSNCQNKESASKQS
The test can be described thus: Inhibition of Aurora A (unknown origin).

Test [5] has as its target Serine/threonine-protein kinase 38 (Homo sapiens) (UniProt Q15208). The test can be described thus: Inhibition of NDR1 (unknown origin).
Test [6] deals with T2, Dual specificity protein kinase TTK (Homo sapiens) (UniProt P33981).
T2 sequence (whole entry): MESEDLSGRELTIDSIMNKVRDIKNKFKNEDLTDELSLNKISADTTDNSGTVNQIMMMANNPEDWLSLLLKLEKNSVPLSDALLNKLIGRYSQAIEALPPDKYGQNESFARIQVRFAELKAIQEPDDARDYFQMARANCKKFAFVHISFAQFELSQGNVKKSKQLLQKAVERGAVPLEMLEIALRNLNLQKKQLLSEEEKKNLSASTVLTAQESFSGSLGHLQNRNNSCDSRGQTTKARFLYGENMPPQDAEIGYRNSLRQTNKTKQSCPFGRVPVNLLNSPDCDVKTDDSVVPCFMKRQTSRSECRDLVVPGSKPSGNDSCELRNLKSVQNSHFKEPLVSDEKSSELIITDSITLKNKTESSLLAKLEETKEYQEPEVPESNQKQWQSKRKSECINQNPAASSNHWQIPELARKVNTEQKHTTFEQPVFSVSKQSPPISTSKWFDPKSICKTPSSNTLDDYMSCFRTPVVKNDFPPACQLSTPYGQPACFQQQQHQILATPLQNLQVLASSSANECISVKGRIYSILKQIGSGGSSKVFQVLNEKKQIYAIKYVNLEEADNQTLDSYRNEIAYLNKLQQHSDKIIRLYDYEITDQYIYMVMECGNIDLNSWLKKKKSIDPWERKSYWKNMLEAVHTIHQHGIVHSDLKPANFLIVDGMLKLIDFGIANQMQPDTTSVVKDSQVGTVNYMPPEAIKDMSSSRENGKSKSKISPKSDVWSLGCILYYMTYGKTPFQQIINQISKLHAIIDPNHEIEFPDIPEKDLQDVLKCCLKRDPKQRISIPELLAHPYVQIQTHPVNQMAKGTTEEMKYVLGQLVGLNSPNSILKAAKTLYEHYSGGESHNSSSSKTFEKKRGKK
In words: Inhibition of TTK (unknown origin).

Test [7] has as its target Wee1-like protein kinase (Homo sapiens) (UniProt P30291). In words: Inhibition of WEE1 (unknown origin).
For test [8], the system named is K562. The test can be described thus: Induction of apoptosis in human K562 cells assessed as increase in PARP1 cleavage after 24 hrs by Immunoblotting. The format is functional, cell-based. In a few lines:
(§1)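 Cells treated 24 h with a range of doses, with 1 μM doxorubicin as control. Cells were harvested into Laemmli buffer, run on SDS-PAGE and blotted to nitrocellulose. Membranes were probed overnight with primary antibodies (PARP, Ser139-phospho-H2AX, Bcl-2, β-actin loading control), then peroxidase secondaries, with ECL detection on a CCD imager.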
For orientation: Immunoblotting shows a protein as a band on a membrane.

Test [9] concerns K562. The test can be described thus: Induction of apoptosis in human K562 cells assessed as increase in gammaH2AX level at 1.25 to 20 uM after 24 hrs by immunoblotting. The format is functional, cell-based. In a few lines: as §1
Test [10] deals with Serine/threonine-protein kinase PLK3 (Homo sapiens) (UniProt Q9H4B4). In words: Inhibition of PLK3 (unknown origin).

Activity calls are given as the source filed them. The rule behind the calls is not given here.

Chain of Wee1-like protein kinase (Homo sapiens) (P30291 whole entry, looked up): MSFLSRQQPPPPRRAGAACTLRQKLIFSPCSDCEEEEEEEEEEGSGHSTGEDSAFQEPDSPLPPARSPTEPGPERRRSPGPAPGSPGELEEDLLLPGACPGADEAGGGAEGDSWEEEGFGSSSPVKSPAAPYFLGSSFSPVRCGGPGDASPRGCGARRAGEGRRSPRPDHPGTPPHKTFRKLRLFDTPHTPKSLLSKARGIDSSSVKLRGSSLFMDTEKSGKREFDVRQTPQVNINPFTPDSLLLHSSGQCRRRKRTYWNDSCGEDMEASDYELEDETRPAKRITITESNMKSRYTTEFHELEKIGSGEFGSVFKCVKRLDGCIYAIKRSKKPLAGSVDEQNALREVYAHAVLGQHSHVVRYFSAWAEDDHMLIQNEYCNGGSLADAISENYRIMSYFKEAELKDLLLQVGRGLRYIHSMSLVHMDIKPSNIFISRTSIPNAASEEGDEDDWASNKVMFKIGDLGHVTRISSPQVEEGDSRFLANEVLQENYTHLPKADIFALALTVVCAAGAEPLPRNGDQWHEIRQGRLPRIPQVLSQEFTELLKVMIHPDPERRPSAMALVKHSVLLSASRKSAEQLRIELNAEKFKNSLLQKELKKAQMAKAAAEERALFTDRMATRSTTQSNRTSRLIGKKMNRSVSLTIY
Chain of Serine/threonine-protein kinase PLK3 (Homo sapiens) (Q9H4B4 whole entry, looked up): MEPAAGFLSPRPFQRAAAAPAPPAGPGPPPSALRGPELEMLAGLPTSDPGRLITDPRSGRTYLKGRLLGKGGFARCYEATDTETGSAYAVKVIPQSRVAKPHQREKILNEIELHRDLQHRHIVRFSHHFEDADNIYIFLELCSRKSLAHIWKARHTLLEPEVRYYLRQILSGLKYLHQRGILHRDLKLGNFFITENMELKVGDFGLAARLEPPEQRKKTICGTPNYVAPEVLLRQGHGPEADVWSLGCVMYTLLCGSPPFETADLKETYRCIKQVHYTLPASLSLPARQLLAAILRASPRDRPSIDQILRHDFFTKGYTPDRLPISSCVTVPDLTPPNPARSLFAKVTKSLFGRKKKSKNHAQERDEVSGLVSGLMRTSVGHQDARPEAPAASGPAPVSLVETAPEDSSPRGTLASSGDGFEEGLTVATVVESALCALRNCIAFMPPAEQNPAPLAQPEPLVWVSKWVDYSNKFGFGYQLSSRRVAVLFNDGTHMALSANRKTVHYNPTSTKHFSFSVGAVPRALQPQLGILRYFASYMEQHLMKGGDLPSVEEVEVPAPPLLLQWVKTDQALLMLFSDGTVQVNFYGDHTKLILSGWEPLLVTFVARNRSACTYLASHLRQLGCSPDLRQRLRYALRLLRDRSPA
Chain of Serine/threonine-protein kinase 38 (Homo sapiens) (Q15208 2-465 limits assumed): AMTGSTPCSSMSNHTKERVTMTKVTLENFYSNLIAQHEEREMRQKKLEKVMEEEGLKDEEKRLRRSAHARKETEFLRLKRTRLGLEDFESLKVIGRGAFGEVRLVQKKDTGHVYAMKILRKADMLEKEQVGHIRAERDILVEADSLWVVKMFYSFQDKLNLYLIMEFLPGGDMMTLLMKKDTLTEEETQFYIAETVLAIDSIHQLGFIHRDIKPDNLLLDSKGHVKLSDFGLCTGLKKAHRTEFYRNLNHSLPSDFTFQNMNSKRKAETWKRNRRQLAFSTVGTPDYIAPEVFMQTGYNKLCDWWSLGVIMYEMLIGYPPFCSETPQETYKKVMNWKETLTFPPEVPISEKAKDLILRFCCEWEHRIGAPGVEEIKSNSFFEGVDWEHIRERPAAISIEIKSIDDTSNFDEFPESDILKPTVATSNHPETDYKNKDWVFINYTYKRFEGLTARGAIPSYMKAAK
Chain of Serine/threonine-protein kinase NIM1 (Homo sapiens) (Q8IY84 whole entry): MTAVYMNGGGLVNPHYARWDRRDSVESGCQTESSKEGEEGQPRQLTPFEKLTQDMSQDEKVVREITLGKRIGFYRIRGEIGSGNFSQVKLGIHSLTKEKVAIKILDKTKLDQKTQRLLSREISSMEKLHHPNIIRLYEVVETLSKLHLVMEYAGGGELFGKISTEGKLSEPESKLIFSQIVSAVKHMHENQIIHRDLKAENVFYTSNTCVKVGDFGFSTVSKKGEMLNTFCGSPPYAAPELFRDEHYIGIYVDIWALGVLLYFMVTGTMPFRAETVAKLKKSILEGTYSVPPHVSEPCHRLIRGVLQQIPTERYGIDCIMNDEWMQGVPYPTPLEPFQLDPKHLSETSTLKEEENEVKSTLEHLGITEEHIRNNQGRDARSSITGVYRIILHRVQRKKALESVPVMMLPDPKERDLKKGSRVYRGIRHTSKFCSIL

For `CCCCCc1cc2nn(-c3ccccc3)cc2cn1`, the values for the Activity in [1], in test [2] and in test [8] were 35.4%, 3.3% and “Dose-dependent effect”, respectively. Also, the inhibition result in test [3], in [4], in test [5], in test [6], in test [7] and in [10] was “inactive” in each case. The result in test [9] was Active.

These data come from ChEMBL document CHEMBL4229372, “Synthesis and anti-mitotic activity of 2,4- or 2,6-disubstituted- and 2,4,6-trisubstituted-2H-pyrazolo[4,3-c]pyridines” (2018).
